The list is not random: actives were taken first. Their share in the collection is about 1.6%.
Tb MetRS inh – Trypanosoma brucei MetRS inhibition | inhibition, % at 11.9 µM | AID 624268 | actives 0.4% (n = 360,000) | purified T. brucei MetRS, ATP depletion, Kinase-Glo luminescence;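 active = inhibition above a per-plate cutoff of the control wells' mean inhibition plus 3 SD, cut at about 5.5% in these data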;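 note: 0% = DMSO wells median and 100% = median of wells with control inhibitor compound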
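Dosing: 11.9 µM single point; system: parasite MetRS enzyme; technique: luminescence of leftover ATP; times: 15 min enzyme-compound preincubation, 2 h reaction, 10 min detection, 25 °C; replicates: each compound tested once; read-out basis: percent inhibition relative to median high and low control wells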
p47phox inh – inhibitors of human p47phox binding; inhibition, % at 24.7 µM; AID 1274; actives 0.53% (n = 220,000); p47phox/p22phox peptide binding, fluorescence polarization, 2 h;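 note: 0% = p47phox with labelled peptide and 100% = labelled peptide alone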
eIF4E-4G inh – inhibitors of eIF4E and eIF4G interaction in translation initiation; actives 0.37% (n = 220,000); TR-FRET eIF4E-eIF4GI(517-606) binding, 2 h; P63073+Q04637; AID 782; inhibition, % at 21.7 µM;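 note: 0% = full FRET control wells and 100% = background wells lacking eIF4GI fragment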
p97 ATPase inh – inhibitors of human p97 ATPase; actives 0.42% (n = 220,000); P55072; recombinant p97 ATPase, Kinase-Glo ATP luminescence, 3 h; inhibition, % at 8 µM; AID 1481; in the data active = inhibition above about 15%;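 note: 0% = DMSO vehicle and 100% = wells lacking enzyme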
SUMO HTRF inh – blocks human SUMOylation mediated by UBC9. inhibition, % at 35 µM. HTRF SUMOylation assay, SAE1/SAE2 + UBC9, in vitro. P63279. actives 0.36% (n = 290,000); in the data active = inhibition above about 50%, passing the limit was not always enough
14-3-3 Bad inh – disrupts binding of bovine 14-3-3 zeta to phospho-Bad peptide; P63103; TR-FRET 14-3-3zeta/Dy647-pBad peptide displacement, 1 h; inhibition, % at 21.7 µM; actives 0.71% (n = 220,000); AID 781;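 active = inhibition above about 70%, limit read from the data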;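 note: 0% = full 14-3-3 plus peptide FRET controls and 100% = background without 14-3-3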
* hit, by the source's call; x = not tested or not shown; [ ] = remark or other dose.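 Rule for the calls, unless noted: active = inhibition above about 30% (limit read from the data); inactive = the rest.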

SMILES | Tb MetRS inh | p47phox inh | eIF4E-4G inh | p97 ATPase inh | SUMO HTRF inh | 14-3-3 Bad inh
CCOC(=O)COc1cc(-n2c(=S)[nH]c3cc(OC)c(OC)cc3c2=O)c(Cl)cc1Cl | -1 | 37* | 1 | 2 | 4 | -13
CSc1ccc(-c2ccc3c(c2)c(Sc2ccccc2)c(-c2ccccc2)n3C)cc1 | -2 | x | x | x | x | x
O=C(OCC(=O)c1ccc(Cl)cc1Cl)c1ccc2c(c1)C(=O)N(c1cccc3ncccc13)C2=O | 0 | 0 | -11 | 0 | -20 | 0
CN(C)c1ccc(CNC(=O)c2cc(S(=O)(=O)N3CCOCC3)cn2C)cc1 | 1 | x | x | x | 0 | x
Cc1oc2c(c(C)cc3oc(=O)c(CC(=O)N[C@@H](CC(C)C)C(=O)O)c(C)c32)c1C | -1 | x | x | x | 48 | x
Cc1ccc(OCC(O)CN2CCN(Cc3ccc4c(c3)OCO4)CC2)c(C)c1 (centres undefined) | 0 | 1 | 8 | -1 | 2 | 77*
Cc1[nH]c2ccccc2c(=O)c1CN1CCCCC1 | 0 | -1 | 2 | -3 | 2 | -2
CN(C)CCOc1ccccc1-c1ccccc1 | 1 | -2 | -12 | 3 | 13 | 72*
Nc1cc(S(=O)(=O)N2CCOCC2)ccc1N1CCCCC1 | 0 | x | x | x | x | x
COC(=O)C[C@@H]1C[C@@H]2c3cc(NC(=O)Cc4ccncc4)ccc3O[C@@H]2[C@@H](CO)O1 | 0 | x | x | x | x | x
C=CCOc1ccccc1CN1CCSCC1 | -1 | -1 | -11 | 0 | 2 | 80*
CSc1cccc(NC(=S)N(CCCN2CCCC2)Cc2cccs2)c1 | 0 | 10 | 2 | 5 | -5 | -13
CCN(CC)CCNC(=O)C1c2cc(OC)c(OC)cc2C(=O)N(C)C1c1cccs1 (centres undefined) | -1 | 0 | 0 | 1 | -4 | -23
COC(=O)c1c(N)sc(Cc2ccccc2)c1C | 0 | -4 | -2 | 3 | 4 | 19
Oc1ccccc1Nc1nc(NCC2CCCO2)c2ccccc2n1 (centres undefined) | 1 | -23 | -7 | 1 | 0 | 77*
CCC(=O)NCC(c1cccs1)N1CCOCC1 (centres undefined) | -1 | 1 | 5 | -2 | 2 | 85*
CCOC(=O)c1c(CN2CCCCC2)oc2ccc(O)cc12 | -1 | -5 | 3 | 2 | 29 | -3
O=C(CN(C1CCCCC1)C1CCCCC1)N1CCc2ccccc2C1 | -3 | -4 | 10 | 1 | 6 | 88*
COc1ccc(CCn2c(-c3ccc(OC)cc3)nc3c(c(=O)c4ccccc4n3C)c2=O)cc1 | 0 | -9 | -3 | 0 | 5 | 6
CN(C)c1ccc(N2C(=O)CSC2=S)cc1 | 0 | -36 | -3 | 9 | 73* | -4
O=S1(=O)CC(N2CCCC2)CN1Cc1ccccc1 (centres undefined) | -1 | x | x | x | x | x
CC(C)N(Cc1nc(-c2ccc3c(c2)OCO3)no1)Cc1nccn1C | -1 | 1 | -1 | -1 | 20 | -4
CCN(CC)C(=O)COc1ccc2oc(-c3ccco3)cc(=O)c2c1 | -1 | -4 | 10 | 1 | 53* | 14
CCOC(=O)c1ccc(N=c2ssnc2Cl)cc1 | 0 | 17 | 39* | -4 | 5 | 34
CCCN(CCO)Cc1ccc(Cl)c(Cl)c1 | -1 | 0 | -2 | 4 | 3 | 53
SMILES | Tb MetRS inh | p47phox inh | eIF4E-4G inh | p97 ATPase inh | SUMO HTRF inh | 14-3-3 Bad inh
O=C(NCCN1CCc2ccccc2C1)Nc1ccc([N+](=O)[O-])cc1 | 0 | 0 | -1 | -1 | 58* | 5
COC(=O)c1ccc2c(=O)n(CC3CCCO3)c(SCC(=O)Nc3ccc(OC)cc3OC)nc2c1 (centres undefined) | 0 | 31* | 5 | 6 | 0 | 12
CC(=O)Nc1nc(C)c(-c2csc(Nc3cccc(C(C)=O)c3)n2)s1 | 0 | x | x | x | 0 | x
CCN(CC(=O)NCc1ccc(F)cc1)C(=O)c1oc2ccccc2c1C | -1 | x | x | x | 7 | x
CCOC(=O)c1c(NC(=O)c2cc(-c3ccc(O)cc3)on2)sc(C(C)=O)c1C | -1 | -11 | 31* | 6 | 12 | 65
COc1ccc(CCNC(=O)c2ccc([N+](=O)[O-])cc2Cl)cc1OC | -8 | x | x | x | x | x
O=C(c1cc(-c2ccncc2)nc2ccc(Cl)cc12)N1CCN(Cc2ccc3c(c2)OCO3)CC1 | -1 | 48* | -3 | 1 | -8 | -4
Cc1ccc2[nH]c(=O)c(CN(CC3COCCO3)C(=O)Nc3ccccc3F)cc2c1 (centres undefined) | 0 | 1 | 5 | 3 | 5 | -13
N#C/C(=C\c1ccc(-c2ccc([N+](=O)[O-])cc2)o1)C(=O)Nc1nc(-c2cccs2)cs1 | 0 | -1 | 31* | -2 | x | 68
Nc1ccc2nc(-c3cc(Cl)c(N)c(Cl)c3)[nH]c2c1 | -1 | 4 | 39*[fluorescence artefact?] | 5 | 1 | 54
CCN1CCN(CCNC(=O)c2ccc3c(c2)N(Cc2ccc(F)cc2)C(=O)/C(=C/c2ccccc2)S3)CC1 | 0 | 62* | 37* | 1 | 4 | 52
CCOc1ccccc1N(C(=O)Nc1cccc(Cl)c1)C1=NC(C)CS1 (centres undefined) | 0 | 35* | -3 | 0 | 3 | -2
CSc1sc(C(=O)NN)c2c1C1(CCC2)SCCS1 | 1 | -5 | -3 | 11 | 6 | -1
COc1cc(CNCc2ccccn2)ccc1OCc1cccc(Cl)c1 | 0 | 6 | -2 | -1 | 19 | 88*
O=C(O)c1ccc(-n2cccc2/C=N\NC(=O)c2cc3cc(Br)ccc3o2)cc1 | 0 | -54 | 29 | 7 | 43 | 80*
COc1cc(OC)c(NS(=O)(=O)c2cc(Br)cnc2N)cc1Cl | 0 | x | x | x | 0 | x
O=C(Cc1ccc(F)cc1)N(c1ccc(F)cc1)C1C=CS(=O)(=O)C1 (centres undefined) | 0 | 35* | 2 | -6 | -14 | 10
S=c1[nH]nc(-c2ccncc2)n1/N=C/C=C/c1ccco1 | -1 | -1 | 14 | 12 | 91* | -1
CCN1C(=O)C(c2ccc(O)cc2)(c2ccc(O)cc2)c2ccccc21 | -1 | -16 | 1 | 1 | 31 | 94*
N#Cc1c(NCCN)nc(NCc2ccccc2)c2c1CCN(Cc1ccccc1)C2 | 19* | x | x | 3 | 30 | x
C=CCn1c(N)c(C(=O)Nc2ccccc2)c2nc3ccccc3nc21 | 0 | -15 | x | 9 | 91* | x
Cc1ncc([N+](=O)[O-])n1Cc1cccc(F)c1 | 0 | -1 | 11 | -1 | 2 | 2

High-throughput results: PubChem, several laboratories
